Measured values collected from several papers.
Each line is one published result; the experiments were not run side by side. In brackets after ≈: the same amount, converted by molar mass.
Organism: Cryptococcus neoformans

Structure (SMILES)	effect on	technique	strain	time	measurement	result
OCCN1CCN(CCCN2c3ccccc3Sc3ccc(Cl)cc32)CC1	microbial growth	broth dilution			MIC	16 µg/mL (≈ 39.6 µM)
C=CCCCCCCCCCCCC(O)CC(O)CO (stereo not shown)	microbial growth	broth dilution	ATCC90113		IC50	> 200 µg/mL
O=C(CCCCCCCCCC[P+](c1ccccc1)(c1ccccc1)c1ccccc1)Nc1ccc(O)c(O)c1.[Br-]	microbial growth	broth dilution	ATCC208821	24 h	MIC	> 32 µg/mL
C[C@@H]1[C@H](O)[C@@H](C)/C=C/C=C/C=C/C=C/C=C/C=C/C=C/[C@H](O[C@@H]2O[C@H](C)[C@@H](O)[C@H](N)[C@@H]2O)C[C@@H]2O[C@](O)(C[C@@H](O)C[C@@H](O)[C@H](O)CC[C@@H](O)C[C@@H](O)CC(=O)O[C@H]1C)C[C@H](O)[C@H]2C(=O)O	microbial growth	broth dilution	ATCC90113		IC50	0.69 µg/mL (≈ 0.747 µM)
Cl.Oc1cccc2c1[nH]c1c(C3=CC4(O)CC/C=C\CCCCN5CCC3C3(CC6/C=C\CCCCN6C43)C5)nccc12 (single isomer, unassigned; (+))	microbial growth		ATCC90113		IC50	2.69 µg/mL
O=C(CCCCCCCC[P+](c1ccccc1)(c1ccccc1)c1ccccc1)Nc1ccc(O)c(O)c1.[Br-]	microbial growth	broth dilution	ATCC208821	24 h	MIC	> 32 µg/mL
C[C@@H]1[C@H](O)[C@@H](C)/C=C/C=C/C=C/C=C/C=C/C=C/C=C/[C@H](O[C@@H]2O[C@H](C)[C@@H](O)[C@H](N)[C@@H]2O)C[C@@H]2O[C@](O)(C[C@@H](O)C[C@@H](O)[C@H](O)CC[C@@H](O)C[C@@H](O)CC(=O)O[C@H]1C)C[C@H](O)[C@H]2C(=O)O	microbial growth		ATCC90113		MIC	1.25 µg/mL (≈ 1.35 µM)
C[C@@H]1[C@H](O)[C@@H](C)/C=C/C=C/C=C/C=C/C=C/C=C/C=C/[C@H](O[C@@H]2O[C@H](C)[C@@H](O)[C@H](N)[C@@H]2O)C[C@@H]2O[C@](O)(C[C@@H](O)C[C@@H](O)[C@H](O)CC[C@@H](O)C[C@@H](O)CC(=O)O[C@H]1C)C[C@H](O)[C@H]2C(=O)O	microbial killing		ATCC90113		MFC	0.68 µM (≈ 0.628 µg/mL)
O=C(CCCCCCCC[P+](c1ccccc1)(c1ccccc1)c1ccccc1)Nc1cc(O)c(O)c(O)c1.[Br-]	microbial growth	broth dilution	ATCC208821	24 h	MIC	8 µg/mL
C[C@@H]1[C@H](O)[C@@H](C)/C=C/C=C/C=C/C=C/C=C/C=C/C=C/[C@H](O[C@@H]2O[C@H](C)[C@@H](O)[C@H](N)[C@@H]2O)C[C@@H]2O[C@](O)(C[C@@H](O)C[C@@H](O)[C@H](O)CC[C@@H](O)C[C@@H](O)CC(=O)O[C@H]1C)C[C@H](O)[C@H]2C(=O)O	microbial growth		ATCC90113		IC50	1.14 µg/mL (≈ 1.23 µM)
